Experimental data collected from several papers.
Compare with care: the assays were run in different laboratories.
Target: NUAK family SNF1-like kinase 1 (NUAK1, Homo sapiens, UniProt O60285)
Residues used in one study (O60285 1-661): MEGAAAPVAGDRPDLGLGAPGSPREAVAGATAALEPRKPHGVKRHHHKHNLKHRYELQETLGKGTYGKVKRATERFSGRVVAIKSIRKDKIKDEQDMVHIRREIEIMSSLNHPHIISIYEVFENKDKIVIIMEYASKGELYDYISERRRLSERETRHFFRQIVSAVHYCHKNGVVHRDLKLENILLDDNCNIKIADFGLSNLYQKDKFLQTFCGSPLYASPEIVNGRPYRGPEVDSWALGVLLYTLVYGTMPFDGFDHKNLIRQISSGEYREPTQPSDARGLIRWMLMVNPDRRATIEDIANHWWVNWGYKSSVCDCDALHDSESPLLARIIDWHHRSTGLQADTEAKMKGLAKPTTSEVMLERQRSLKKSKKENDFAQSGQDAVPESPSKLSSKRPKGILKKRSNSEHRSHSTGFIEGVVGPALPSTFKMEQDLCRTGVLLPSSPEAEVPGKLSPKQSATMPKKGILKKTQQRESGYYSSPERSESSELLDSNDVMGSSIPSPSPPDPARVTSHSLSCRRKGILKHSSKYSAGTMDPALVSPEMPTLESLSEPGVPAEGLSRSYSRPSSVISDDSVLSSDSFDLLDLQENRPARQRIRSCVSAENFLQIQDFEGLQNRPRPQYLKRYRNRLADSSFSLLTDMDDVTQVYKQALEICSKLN

CNC(=O)[C@@H]1CC[C@@H](n2c(-c3ccc4cnccc4c3)nc3ccc(C(=O)NCc4cccc(C(N)=O)c4)cc32)C1 — remaining binding (binding; competition with immobilised ligand; 1 µM): 84%
NS(=O)(=O)c1cc(NC(=O)Cc2ccccc2)ccc1Oc1cccc(Cl)c1 — remaining binding (cell-free assay; competition with immobilised ligand; 1 µM): 100%
Nc1ncc2c(n1)-c1c([nH]c3ccc(C#CC4CC4)cc13)CCCC2 — remaining binding (binding; competition with immobilised ligand; 1 µM): 100%
CN(C)c1ncc(F)c(-c2cnn3ncccc23)n1 — remaining binding (binding; 1 µM): 100%
O=C1CCc2cc(Nc3cc(OC4CCOCC4)c([N+](=O)[O-])cc3Cl)ccc2N1 — remaining binding (cell-free assay; competition with immobilised ligand; 1 µM): 100%
O=C(Nc1c[nH]nc1C(=O)NC1CCNCC1)c1cc(F)cc(F)c1 — remaining binding (binding; competition with immobilised ligand; 1 µM): 76%
CCN1CCN(Cc2ccc(C(=O)Nc3ccc(C)c(Oc4ccc5c(c4)CC(=O)N5)c3)cc2C(F)(F)F)CC1 — remaining binding (binding; competition with immobilised ligand; 1 µM): 100%
O=C(NCc1ncc(C(F)(F)F)cc1Cl)c1ccc2c(c1)C1(CCS(=O)(=O)CC1)[C@H](C1CC1)N2S(=O)(=O)c1ccc(F)cc1 — remaining binding (cell-free assay; competition with immobilised ligand; 1 µM): 83%
CC1CCCN1c1nccc(-c2cnn3ncccc23)n1 (stereo not drawn) — remaining binding (binding; 1 µM): 89%
O=C(c1ccc(Nc2ncc(Cl)c(-c3cc4ccccc4s3)n2)cc1)N1CCC(N2CCCC2)CC1 — remaining binding (binding; competition with immobilised ligand; 1 µM): 2.6%
N[C@@H]1CCN(c2nccc(-c3cnn4ncccc34)n2)C1 — remaining binding (binding; 1 µM): 44%
CN(C)C(=O)Cn1cc(-c2nc([C@@](C)(c3ccc(-c4cnc(N)nc4)cc3)C3CC3)no2)cn1 — remaining binding (cell-free assay; competition with immobilised ligand; 1 µM): 100%
O=C(c1ccc(Nc2nccc(-c3cc4ccccc4s3)n2)cc1)N1CCC(N2CCCC2)CC1 — remaining binding (binding; competition with immobilised ligand; 1 µM): 22%
O=C(NC[C@@H]1[C@H]2CN(C(=O)OCc3cc(C(F)(F)F)cc(C(F)(F)F)c3)C[C@@H]12)c1ccc2[nH]nnc2c1 — remaining binding (cell-free assay; competition with immobilised ligand; 1 µM): 87%
C[C@H]1CCN(c2nccc(-c3cnn4ncccc34)n2)C1 — remaining binding (binding; 1 µM): 90%
C[C@H](c1ccnc(Nc2nc3ccc(-c4cc(N(C)C)ncn4)cc3[nH]2)c1)N1CCN(C(=O)CC(F)(F)F)CC1 — remaining binding (cell-free assay; competition with immobilised ligand; 0.1 µM): 93%
CN(C)c1nccc(-c2cnc3ncccn23)n1 — remaining binding (binding; 1 µM): 98%
O=C(NCCCN1CCOCC1)c1ccc(Nc2ncc(Cl)c(-c3ccc(Cl)s3)n2)cc1 — remaining binding (binding; competition with immobilised ligand; 1 µM): 0.9%
